Test results: ChEMBL document CHEMBL1926589, “2-Anilinonicotinyl linked 2-aminobenzothiazoles and [1,2,4]triazolo[1,5-b] [1,2,4]benzothiadiazine conjugates as potential mitochondrial apoptotic inducers” (Bioorg Med Chem, 2011)
Active and inactive are the calls of the source. The calls are words filed in the database; no cut-off is given here.

System: IMR-32
Test: Growth inhibition of human IMR32 cells at 10 uM by sulforhodamine B assay
Assay type: functional
Settings: read-out: GI
Procedure, shortened: (§1)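 Single-dose 10 µM screen by sulforhodamine B assay, reported as percent inhibition of cell proliferation. Cells grown in medium with 10% heat-inactivated FBS at 37 °C, 5% CO2, and treated at about 70% confluence or in log phase. Compounds dissolved in DMSO; controls received vehicle (<0.5% v/v).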
In the case of `COc1ccc(Nc2ncccc2C(=O)Nc2nc3ccc([N+](=O)[O-])cc3s2)cc1`, the inhibition of growth at 10 µM is reported as 55%.

System: SK-N-SH
Test: Growth inhibition of human SK-N-SH cells at 10 uM by sulforhodamine B assay
Assay type: functional
Settings: read-out: GI
Procedure, shortened: as §1
With `COc1ccc(Nc2ncccc2C(=O)Nc2nc3ccc([N+](=O)[O-])cc3s2)cc1` the inhibition of growth at 10 µM was 64%.

System: SiHa
Test: Growth inhibition of human SiHa cells at 10 uM by sulforhodamine B assay
Assay type: functional
Settings: read-out: GI
Procedure, shortened: as §1
With `COc1ccc(Nc2ncccc2C(=O)Nc2nc3ccc([N+](=O)[O-])cc3s2)cc1` the inhibition of growth at 10 µM was 66%.

System: SW-620
Test: Growth inhibition of human SW620 cells at 10 uM by sulforhodamine B assay
Assay type: functional
Settings: read-out: GI
Procedure, shortened: as §1
`COc1ccc(Nc2ncccc2C(=O)Nc2nc3ccc([N+](=O)[O-])cc3s2)cc1` gave an inhibition of growth at 10 µM of 64%.

System: HCT-15
Test: Growth inhibition of human HCT15 cells at 10 uM by sulforhodamine B assay
Assay type: functional
Settings: read-out: GI
Procedure, shortened: as §1
Compound `COc1ccc(Nc2ncccc2C(=O)Nc2nc3ccc([N+](=O)[O-])cc3s2)cc1` has an inhibition of growth at 10 µM of 47%.

System: not listed separately
Test: Growth inhibition of human 502713 cells at 10 uM by sulforhodamine B assay
Assay type: functional
Settings: read-out: GI
Procedure, shortened: as §1
With `COc1ccc(Nc2ncccc2C(=O)Nc2nc3ccc([N+](=O)[O-])cc3s2)cc1` the inhibition of growth at 10 µM was 59%.

System: DU-145
Test: Growth inhibition of human DU145 cells at 10 uM by sulforhodamine B assay
Assay type: functional
Settings: read-out: GI
Procedure, shortened: as §1
Work on `COc1ccc(Nc2ncccc2C(=O)Nc2nc3ccc([N+](=O)[O-])cc3s2)cc1` yielded an inhibition of growth at 10 µM of 32%.

System: A549
Test: Growth inhibition of human A549 cells at 10 uM by sulforhodamine B assay
Assay type: functional
Settings: read-out: GI
Procedure, shortened: as §1
`COc1ccc(Nc2ncccc2C(=O)Nc2nc3ccc([N+](=O)[O-])cc3s2)cc1` gave an inhibition of growth at 10 µM of 3%.

System: HEp-2
Test: Growth inhibition of human Hep2 cells at 10 uM by sulforhodamine B assay
Assay type: functional
Settings: read-out: GI
Procedure, shortened: as §1
With `COc1ccc(Nc2ncccc2C(=O)Nc2nc3ccc([N+](=O)[O-])cc3s2)cc1` the inhibition of growth at 10 µM was 5%.

System: OVCAR-5
Test: Growth inhibition of human OVCAR5 cells at 10 uM by sulforhodamine B assay
Assay type: functional
Settings: read-out: GI
Procedure, shortened: as §1
With `COc1ccc(Nc2ncccc2C(=O)Nc2nc3ccc([N+](=O)[O-])cc3s2)cc1` the inhibition of growth at 10 µM was 52%.

System: HL-60
Test: Growth inhibition of human HL60 cells after 48 hrs by MTT assay
Assay type: functional, cell-based
Settings: HL-60, 48 h
With `COc1ccc(Nc2ncccc2C(=O)Nc2nc3ccc([N+](=O)[O-])cc3s2)cc1` the IC50 was 0.7 µM.

System: SiHa
Test: Growth inhibition of human SiHa cells after 48 hrs by MTT assay
Assay type: functional, cell-based
Settings: not given
Work on `COc1ccc(Nc2ncccc2C(=O)Nc2nc3ccc([N+](=O)[O-])cc3s2)cc1` yielded an IC50 of 28 µM.

System: CV-1
Test: Growth inhibition of african green monkey CV1 cells after 48 hrs by MTT assay
Assay type: cell-based
Settings: Chlorocebus aethiops, CV-1, 48 h
With `COc1ccc(Nc2ncccc2C(=O)Nc2nc3ccc([N+](=O)[O-])cc3s2)cc1` the IC50 was 10 µM.

System: not listed separately
Test: Therapeutic ratio of IC50 for african green monkey CV1 cells to IC50 for human HL60 cells
Assay type: ADME, cell-based, HL-60
Settings: CV1 cells and HL60 cells, read-out: Ratio IC50
Work on `COc1ccc(Nc2ncccc2C(=O)Nc2nc3ccc([N+](=O)[O-])cc3s2)cc1` yielded a selectivity ratio of 14.

System: HL-60
Test: Induction of apoptosis in human HL60 cells assessed as early apoptotic cells at 1 uM after 24 hrs using Annexin V-FITC and propidium iodide staining by flow cytometry relative to control
Assay type: functional
Settings: not given
Procedure, shortened: (§2)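 HL-60 cells (1 x 10^5 per 1.5 mL) treated 24 h, washed twice in PBS and stained in binding buffer with annexin V-FITC and PI. Flow cytometry with FITC in FL-1 (530 nm) and PI in FL-2 (585 nm), using quadrant statistics: lower right taken as apoptotic, upper right as post-apoptotic necrotic. Representative of three independent experiments.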
`COc1ccc(Nc2ncccc2C(=O)Nc2nc3ccc([N+](=O)[O-])cc3s2)cc1` showed an Activity of 7%.

System: HL-60
Test: Induction of apoptosis in human HL60 cells assessed as non-viable necrotic cells at 1 uM after 24 hrs using Annexin V-FITC and propidium iodide staining by flow cytometry relative to control
Assay type: functional
Settings: not given
Procedure, shortened: as §2
In the case of `COc1ccc(Nc2ncccc2C(=O)Nc2nc3ccc([N+](=O)[O-])cc3s2)cc1`, the Activity is reported as 14%.

System: HL-60
Test: Induction of apoptosis in human HL60 cells assessed as late apoptotic cells at 1 uM after 24 hrs using Annexin V-FITC and propidium iodide staining by flow cytometry relative to control
Assay type: functional
Settings: not given
Procedure, shortened: as §2
`COc1ccc(Nc2ncccc2C(=O)Nc2nc3ccc([N+](=O)[O-])cc3s2)cc1` showed an Activity of 3%.

System: HL-60
Test: Induction of apoptosis in human HL60 cells assessed as caspase3 activation using DEVD-AFC as substrate at 1 uM after 24 hrs by fluorimetry relative to control
Assay type: functional
Settings: not given
Procedure, shortened: (§3)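 HL-60 cells (2 x 10^6) treated 24 h, washed and lysed. Caspase-3, -8 and -9 activities in lysates measured fluorometrically with a commercial caspase fluorescent assay kit. Two independent experiments, each in duplicate.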
For `COc1ccc(Nc2ncccc2C(=O)Nc2nc3ccc([N+](=O)[O-])cc3s2)cc1`, the Activity was “inactive”.

System: HL-60
Test: Induction of apoptosis in human HL60 cells assessed as caspase8 activation using IETD-AFC as substrate at 1 uM after 24 hrs by fluorimetry relative to control
Assay type: functional
Settings: not given
Procedure, shortened: as §3
In the case of `COc1ccc(Nc2ncccc2C(=O)Nc2nc3ccc([N+](=O)[O-])cc3s2)cc1`, the Activity is reported as “inactive”.

System: HL-60
Test: Induction of apoptosis in human HL60 cells assessed as caspase9 activation using LEHD-AMC as substrate at 1 uM after 24 hrs by fluorimetry relative to control
Assay type: functional
Settings: not given
Procedure, shortened: as §3
With `COc1ccc(Nc2ncccc2C(=O)Nc2nc3ccc([N+](=O)[O-])cc3s2)cc1` the Activity was “inactive”.

System: HL-60
Test: Induction of apoptosis in human HL60 cells assessed as DNA ladder formation at 1 uM after 24 hrs by agarose gel electrophoresis
Assay type: functional, cell-based
Settings: not given
Procedure, shortened: (§4)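 Cells treated 24 h, then 2 x 10^6 cells lysed (Triton X-100 buffer, pH 8.0) with RNase at 37 °C for 90 min and proteinase-K at 50 °C for 1 h. DNA phenol/chloroform-extracted and ethanol-precipitated, then run on 1.8% agarose at 50 V for 1.5 h in TAE. Ladders viewed under UV.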
For `COc1ccc(Nc2ncccc2C(=O)Nc2nc3ccc([N+](=O)[O-])cc3s2)cc1`, the Activity was “Active”.

System: HL-60
Test: Induction of apoptosis in human HL60 cells assessed as DNA ladder formation at 10 uM after 24 hrs by agarose gel electrophoresis
Assay type: functional, cell-based
Settings: not given
Procedure, shortened: as §4
With `COc1ccc(Nc2ncccc2C(=O)Nc2nc3ccc([N+](=O)[O-])cc3s2)cc1` the Activity was “Active”.

System: SiHa
Test: Induction of apoptosis in human SiHa cells assessed as DNA ladder formation at 10 uM after 24 hrs by agarose gel electrophoresis
Assay type: functional, cell-based
Settings: not given
Procedure, shortened: as §4
With `COc1ccc(Nc2ncccc2C(=O)Nc2nc3ccc([N+](=O)[O-])cc3s2)cc1` the Activity was “inactive”.

System: HeLa
Test: Induction of apoptosis in human HeLa cells assessed as DNA ladder formation at 10 uM after 24 hrs by agarose gel electrophoresis
Assay type: functional, cell-based
Settings: not given
Procedure, shortened: as §4
With `COc1ccc(Nc2ncccc2C(=O)Nc2nc3ccc([N+](=O)[O-])cc3s2)cc1` the Activity was “inactive”.

System: HL-60
Test: Cell cycle arrest in human HL60 cells assessed as accumulation at sub-G0 phase measuring DNA damage at 1 uM after 24 hrs using propidium iodide staining by flow cytometry (reference value: 1%)
Assay type: functional
Settings: not given
Procedure, shortened: (§5)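 HL-60 cells (1 x 10^5 per 1.5 mL) treated 24 h, then fixed in 70% cold ethanol at −20 °C overnight. RNase digestion (400 µg/ml) at 37 °C for 45 min, then propidium iodide (10 µg/ml) for 30 min. Flow cytometry on 10,000 events, FL2-A vs FL2-W, with doublet discrimination. Sub-G0 (hypodiploid) peak taken as apoptotic cells. Mean ± SD of three independent experiments.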
Work on `COc1ccc(Nc2ncccc2C(=O)Nc2nc3ccc([N+](=O)[O-])cc3s2)cc1` yielded an Activity of 22%.

System: HL-60
Test: Cell cycle arrest in human HL60 cells assessed as accumulation at G1 phase at 1 uM after 24 hrs using propidium iodide staining by flow cytometry
Assay type: functional, cell-based
Settings: not given
Procedure, shortened: as §5
For `COc1ccc(Nc2ncccc2C(=O)Nc2nc3ccc([N+](=O)[O-])cc3s2)cc1`, the Activity was “inactive”.

System: HL-60
Test: Cell cycle arrest in human HL60 cells assessed as accumulation at S phase at 1 uM after 24 hrs using propidium iodide staining by flow cytometry
Assay type: functional, cell-based
Settings: not given
Procedure, shortened: as §5
With `COc1ccc(Nc2ncccc2C(=O)Nc2nc3ccc([N+](=O)[O-])cc3s2)cc1` the Activity was “inactive”.

System: HL-60
Test: Cell cycle arrest in human HL60 cells assessed as accumulation at G2/M phase at 1 uM after 24 hrs using propidium iodide staining by flow cytometry
Assay type: functional, cell-based
Settings: not given
Procedure, shortened: as §5
In the case of `COc1ccc(Nc2ncccc2C(=O)Nc2nc3ccc([N+](=O)[O-])cc3s2)cc1`, the Activity is reported as “inactive”.

System: HL-60
Test: Induction of apoptosis in human HL60 cells assessed as increase of reactive oxygen species level at 1 uM after 24 hrs using DCFH-DA fluorescent dye based flow cytometric analysis relative to control
Assay type: functional
Settings: not given
Procedure, shortened: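 HL-60 cells (1 x 10^5 per 1.5 mL) treated 24 h, then loaded with 10 µM H2DCFDA for 30 min at 37 °C. Washed twice in PBS and read in FL-1 (530 nm). Percentage of DCF-positive cells determined; mean ± SD of three experiments.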
With `COc1ccc(Nc2ncccc2C(=O)Nc2nc3ccc([N+](=O)[O-])cc3s2)cc1` the Activity was 44%.

System: HL-60
Test: Induction of NO production in human HL60 cells at 1 uM after 24 hrs using DAF-2DA fluorescent dye based flow cytometric analysis
Assay type: functional, cell-based
Settings: not given
Procedure, shortened: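 HL-60 cells (1 x 10^5 per 1.5 mL) preloaded 30 min with 10 µM DAF-2-DA before treatment. After 24 h exposure, cells were washed and read by flow cytometry in FL-1 as NO-positive population. Mean ± SD of three independent experiments.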
In the case of `COc1ccc(Nc2ncccc2C(=O)Nc2nc3ccc([N+](=O)[O-])cc3s2)cc1`, the Activity is reported as “inactive”.

System: HL-60
Test: Inhibition of NF-kappaB expression in human HL60 cells at 1 uM after 24 hrs by Western blotting
Assay type: functional, cell-based
Settings: not given
Procedure, shortened: (§6)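 HL-60 cells treated 24 h and lysed in RIPA buffer on ice; protein measured by Bradford against a BSA standard. 50 µg resolved by SDS-PAGE and transferred to PVDF, blocked in 5% milk/TBST, then primary antibodies 1:1000 for 2 h and HRP secondary 1:1000 for 1 h. ECL detection with β-actin as loading control; bands quantified by densitometry.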
With `COc1ccc(Nc2ncccc2C(=O)Nc2nc3ccc([N+](=O)[O-])cc3s2)cc1` the inhibition was “inactive”.

System: HL-60
Test: Induction of apoptosis in human HL60 cells assessed as PARP cleavage at 1 uM after 24 hrs by Western blotting
Assay type: functional, cell-based
Settings: not given
Procedure, shortened: as §6
In the case of `COc1ccc(Nc2ncccc2C(=O)Nc2nc3ccc([N+](=O)[O-])cc3s2)cc1`, the Activity is reported as “Active”.

System: HL-60
Test: Inhibition of Bcl-2 expression in human HL60 cells at 1 uM after 24 hrs by Western blotting
Assay type: functional, cell-based
Settings: not given
Procedure, shortened: as §6
With `COc1ccc(Nc2ncccc2C(=O)Nc2nc3ccc([N+](=O)[O-])cc3s2)cc1` the inhibition was “inactive”.
